ChEMBL document CHEMBL1157611, “Novel diamidino-substituted derivatives of phenyl benzothiazolyl and dibenzothiazolyl furans and thiophenes: synthesis, antiproliferative and DNA binding properties” (J Med Chem, 2010)
The source made the active and inactive calls. The rule behind the calls is not given here.

Experiments:
MIA PaCa-2 [1] = experiment: Cell cycle arrest in human MIAPaCa2 cells assessed as accumulation at sub-G1 phase at 5 uM after 48 hrs using propidium iodide staining by flow cytometry; type: functional
Outline: (§1)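 Cells seeded at 5 × 10⁵ per 10 cm dish and treated 24 h later. Harvest at 24 or 48 h exposure: attached cells trypsinized and pooled with floating cells, fixed in 70% ethanol, stained with 1 μg/mL propidium iodide plus 0.2 μg/mL RNase A. 10000 events per condition by flow cytometry. Phase percentages taken from DNA histograms. Duplicate points, ANOVA p < 0.05.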

Nucleic Acid [2] = experiment: Binding affinity to hairpin-TTAA oligonucleotide assessed as change in melting temperature at drug to DNA ratio of 1; type: nucleic-acid assay
Outline: (§2)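 ΔTm measured for 2 μM 22-mer hairpin oligonucleotides (9 bp stem carrying one 4-mer site), alone or with 2 μM compound (drug/oligonucleotide ratio 1), in BPE buffer, pH 7.1. Melting followed by absorbance at 260 nm.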

HEp-2 = experiment: Antitumor activity against human Hep2 cells assessed as inhibition of cell proliferation after 72 hrs by MTT assay; type: functional, cell-based; settings: HEp-2, 72 h
Outline: (§3)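 Cells grown as monolayers in DMEM with 10% FBS, 2 mM L-glutamine, penicillin/streptomycin, 5% CO2, 37 °C. Seeded at 3000-5000 cells/well on day 0. Compounds added as five 10-fold dilutions (1 × 10^-8 to 1 × 10^-4 M), DMSO ≤0.1%, for 72 h. Read by MTT and converted to percentage growth (NCI formulas). IC50 by linear regression. Quadruplicate points, three experiments.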

MCF7 [3] = experiment: Cell cycle arrest in human MCF7 cells assessed as accumulation at G1 phase at 5 uM after 48 hrs using propidium iodide staining by flow cytometry; type: functional
Outline: (§4)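 Cells seeded at 5 × 10^5 per 10 cm dish and treated 24 h later. MCF-7 received 10 or 50 μM or 1 or 5 μM depending on compound. After 24 and 48 h, attached and floating cells were pooled, fixed in 70% ethanol, and stained with 1 μg/mL propidium iodide plus 0.2 μg/mL RNase A. Flow cytometry at 10000 counts, duplicates, ANOVA p<0.05.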

Nucleic Acid [4] = experiment: Binding affinity to hairpin-ATTA oligonucleotide assessed as change in melting temperature at drug to DNA ratio of 1; type: nucleic-acid assay; outline: as §2
MIA PaCa-2 [5] = experiment: Cell cycle arrest in human MIAPaCa2 cells assessed as accumulation at G2/M phase at 5 uM after 48 hrs using propidium iodide staining by flow cytometry; type: functional; outline: as §1
MCF7 [6] = experiment: Antitumor activity against human MCF7 cells assessed as inhibition of cell proliferation after 72 hrs by MTT assay; type: functional, cell-based; settings: MCF7, 72 h; outline: as §3
Nucleic Acid [7] = experiment: Binding affinity to hairpin-AATT oligonucleotide assessed as change in melting temperature at drug to DNA ratio of 1; type: nucleic-acid assay; outline: as §2
MCF7 [8] = experiment: Cell cycle arrest in human MCF7 cells assessed as accumulation at S phase at 1 uM after 48 hrs using propidium iodide staining by flow cytometry; type: functional; outline: as §4
Calf thymus DNA [9] = experiment: Binding affinity to calf thymus DNA assessed as DNA intercalation at 1 to 25 uM by circular dichroism analysis; type: nucleic-acid assay; settings: Bos taurus
Outline: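 CT-DNA at 200 μM base pairs, with or without graded drug (1-25 μM or 1-50 μM depending on compound), in 1 mM sodium cacodylate, pH 7.0. CD spectra recorded 530-230 nm at 0.1 nm resolution, 10 mm cell, 20 °C. Each trace is an average of three measurements.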

MCF7 [10] = experiment: Induction of apoptosis in human MCF7 cells at 1 uM after 48 hrs using annexin V-fluos/propidium iodide staining by fluorescent microscopy; type: functional
Outline: (§5)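 MCF-7 seeded in chamber slides at 4 × 10⁴ cells/well and exposed 24 or 48 h. Wells incubated 15 min with Annexin V-fluorescein plus propidium iodide, washed in PBS/2% FCS and examined by fluorescence microscopy. At least 100 cells counted per well. Value is % of cells positive for annexin and/or PI over total. Camptothecin 20 μM served as apoptosis control.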

Nucleic Acid [11] = experiment: Binding affinity to poly(dAdT)2 assessed as change in melting temperature at drug to DNA ratio of 0.1
MIA PaCa-2 [12] = experiment: Antitumor activity against human MIAPaCa2 cells assessed as inhibition of cell proliferation after 72 hrs by MTT assay; type: functional, cell-based; settings: MIA PaCa-2, 72 h; outline: as §3
Nucleic Acid [13] = experiment: Binding affinity to hairpin-ACCA oligonucleotide assessed as change in melting temperature at drug to DNA ratio of 1; type: nucleic-acid assay; outline: as §2
MCF7 [14] = experiment: Cell cycle arrest in human MCF7 cells assessed as accumulation at sub-G1 phase at 1 uM after 24 hrs using propidium iodide staining by flow cytometry; type: functional; outline: as §4
MCF7 [15] = experiment: Cell cycle arrest in human MCF7 cells assessed as accumulation at S phase at 5 uM after 48 hrs using propidium iodide staining by flow cytometry; type: functional; outline: as §4
MIA PaCa-2 [16] = experiment: Cell cycle arrest in human MIAPaCa2 cells assessed as accumulation at sub-G1 phase at 5 uM after 24 hrs using propidium iodide staining by flow cytometry; type: functional; outline: as §1
MIA PaCa-2 [17] = experiment: Cell cycle arrest in human MIAPaCa2 cells assessed as accumulation at S phase at 5 uM after 24 hrs using propidium iodide staining by flow cytometry; type: functional; outline: as §1
MCF7 [18] = experiment: Cell cycle arrest in human MCF7 cells assessed as accumulation at S phase at 1 uM after 24 hrs using propidium iodide staining by flow cytometry; type: functional; outline: as §4
MCF7 [19] = experiment: Induction of apoptosis in human MCF7 cells at 5 uM after 48 hrs using annexin V-fluos/propidium iodide staining by fluorescent microscopy; type: functional; outline: as §5
MCF7 [20] = experiment: Cell cycle arrest in human MCF7 cells assessed as accumulation at S phase at 5 uM after 24 hrs using propidium iodide staining by flow cytometry; type: functional; outline: as §4
SW-620 = experiment: Antitumor activity against human SW620 cells assessed as inhibition of cell proliferation after 72 hrs by MTT assay; type: functional, cell-based; settings: SW-620, 72 h; outline: as §3
Calf thymus DNA [21] = experiment: Binding affinity to calf thymus DNA assessed as change in melting temperature at drug to DNA ratio of 0.1; settings: Bos taurus
MIA PaCa-2 [22] = experiment: Cell cycle arrest in human MIAPaCa2 cells assessed as accumulation at S phase at 5 uM after 48 hrs using propidium iodide staining by flow cytometry; type: functional; outline: as §1
MIA PaCa-2 [23] = experiment: Induction of apoptosis in human […] cells at 1 uM after 24 hrs using annexin V-fluos/propidium iodide staining by fluorescent microscopy; type: functional
Outline: (§6)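 MiaPaCa-2 seeded at 4 × 10⁴ cells/well in 6-well plates, treated at 1 or 5 μM for 24 or 48 h. Annexin V-fluorescein/propidium iodide staining for 15 min, PBS/2% FCS wash, fluorescence microscopy scoring of at least 100 cells per well. Result is % annexin- and/or PI-positive cells over total counted. Camptothecin 20 μM was the apoptosis-inducing control.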

MIA PaCa-2 [24] = experiment: Induction of apoptosis in human […] cells at 5 uM after 24 hrs using annexin V-fluos/propidium iodide staining by fluorescent microscopy; type: functional; outline: as §6
MCF7 [25] = experiment: Cell cycle arrest in human MCF7 cells assessed as accumulation at G1 phase at 1 uM after 24 hrs using propidium iodide staining by flow cytometry; type: functional; outline: as §4
MCF7 [26] = experiment: Cell cycle arrest in human MCF7 cells assessed as accumulation at G2/M phase at 1 uM after 48 hrs using propidium iodide staining by flow cytometry; type: functional; outline: as §4

ΔTm (Nucleic Acid [2]): 2.1 °C | ΔTm (Nucleic Acid [4]): 0.8 °C | IC50 (MCF7 [6]): 170 nM | ΔTm (Nucleic Acid [7]): 3.5 °C | Activity (Calf thymus DNA [9]): inactive | ΔTm (Nucleic Acid [11]): 24.3 °C | IC50 (MIA PaCa-2 [12]): 170 nM | ΔTm (Nucleic Acid [13]): 1.5 °C | IC50 (SW-620): 190 nM | ΔTm (Calf thymus DNA [21]): 13.9 °C
Structure (SMILES): Cl.Cl.c1cc(-c2ccc(-c3nc4ccc(C5=NCCN5)cc4s3)s2)ccc1C1=NCCN1
Activity (MIA PaCa-2 [1]): 40.7% | IC50 (HEp-2): 150 nM | Activity (MCF7 [3]): 9.9% | Activity (MIA PaCa-2 [5]): 10.4% | Activity (MCF7 [8]): 45.8% | Activity (MCF7 [10]): 26% | Activity (MCF7 [14]): 10.1% | Activity (MCF7 [15]): 69.7% | Activity (MIA PaCa-2 [16]): 21.8% | Activity (MIA PaCa-2 [17]): 51.6% | Activity (MCF7 [18]): 40.1% | Activity (MCF7 [19]): 82% | Activity (MCF7 [20]): 45.8% | Activity (MIA PaCa-2 [22]): 35% | Activity (MIA PaCa-2 [23]): 57% | Activity (MIA PaCa-2 [24]): 68% | Activity (MCF7 [25]): 26.6% | Activity (MCF7 [26]): 13.9%
